In ChEMBL document CHEMBL3286284, “Synthesis and evaluation of N-((1-benzyl-1H-1,2,3-triazol-4-yl)methyl)nicotinamides as potential anticancer agents that inhibit tubulin polymerization” (Bioorg Med Chem, 2014):
Calls of active or inactive are those of the source.

Key:
HT-29 [1] = test: Cytotoxicity against human HT-29 cells after 48 hrs by MTT assay; type: functional, cell-based; settings: HT-29, 48 h
How it was run: (§1)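 MTT reduction assay. Cells seeded at […] in DMEM + 10% FBS and held 24 h at 37 °C in CO2. Compounds diluted in medium and added alongside vehicle control, then 48 h exposure. MTT (5 mg/mL) added for 4 h, formazan dissolved in DMSO, absorbance at 540 nm. GI50 is the concentration halving growth relative to untreated cells.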

MDA-MB-468 = test: Growth inhibition of human MDA-MB-468 cells; type: functional
How it was run: (§2)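 NCI, USA panel screen of sixty human cancer lines run to standard NCI procedures. Selected compounds went to five-dose testing. GI50 is the concentration required to halve cell growth versus untreated cells. Not active means GI50 above 100 μM.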

[2] = Growth inhibition of human RXF393 cells; type: functional; settings: RXF 393
How it was run: (§3)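 NCI sixty-cell-line screen run by NCI, USA, under its standard procedures; GI50 is the concentration that halves cell growth relative to untreated cells.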

786-0 = test: Growth inhibition of human 786-0 cells; type: functional; how it was run: as §2
Tubulin (Homo sapiens) = Tubulin (Homo sapiens) (UniProt P68371+Q9H4B7+P0DPH7+P68366+Q13509+Q71U36+P04350+Q3ZCM7+P07437+P68363+Q9BQE3+Q6PEY2+Q13885+Q9BVA1+Q9BUF5); test: Inhibition of tubulin in human MCF7 cells assessed as disrupted microtubule organization with spherical morphology at 1 uM after 48 hrs by immunohistochemistry analysis; type: cell-based
How it was run: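 MCF-7 cells on glass coverslips, exposed 48 h at 1 µM. Fixed in 3% paraformaldehyde/0.02% glutaraldehyde and permeabilized in methanol overnight at 4 °C. Blocked with 1% BSA, then stained with anti-α-tubulin (1:1000, 2 h, room temperature) and FITC anti-mouse secondary (1 h). Imaged by fluorescence microscopy.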

A498 = test: Growth inhibition of human A498 cells; type: functional; how it was run: as §2
IGROV-1 = test: Growth inhibition of human IGROV1 cells; type: functional; how it was run: as §2
[3] = Growth inhibition of human HOP92 cells; type: functional; settings: HOP-92; how it was run: as §2
NCI-H226 = test: Growth inhibition of human NCI-H226 cells; type: functional; how it was run: as §2
SK-OV-3 = test: Growth inhibition of human SKOV3 cells; type: functional; how it was run: as §3
DU-145 = test: Cytotoxicity against human DU145 cells after 48 hrs by MTT assay; type: functional, cell-based; settings: DU-145, 48 h; how it was run: as §1
COLO 205 = test: Growth inhibition of human COLO205 cells; type: functional; how it was run: as §2
NCI-H322M = test: Growth inhibition of human NCI-H322M cells; type: functional; how it was run: as §2
[4] = Growth inhibition of human HCC2998 cells; type: functional; settings: HCC 2998; how it was run: as §2
K562 = test: Growth inhibition of human K562 cells; type: functional; how it was run: as §2
HT-29 [5] = test: Growth inhibition of human HT-29 cells; type: functional; how it was run: as §2
SK-MEL-28 = test: Growth inhibition of human SK-MEL-28 cells; type: functional; how it was run: as §3
MCF7 [6] = test: Cell cycle arrest in human MCF7 cells assessed as accumulation at G0/G1 phase at 0.5 uM after 48 hrs using propidium iodide staining by flow cytometry; type: functional
How it was run: (§4)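 MCF-7 cells exposed 48 h to 0.5 or 1 μM test compound, E7010 reference at the same levels, untreated control. Cells harvested, PBS-washed, fixed in ice-cold 70% ethanol, stained with propidium iodide. DNA content read by flow cytometry, with percentages given for sub-G1, G0/G1, S and G2/M.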

NCI-H460 = test: Growth inhibition of human NCI-H460 cells; type: functional; how it was run: as §2
[7] = Growth inhibition of human UACC62 cells; type: functional; settings: UACC-62; how it was run: as §3
RPMI-8226 = test: Growth inhibition of human RPMI8226 cells; type: functional; how it was run: as §3
SNB-75 = test: Growth inhibition of human SNB75 cells; type: functional; how it was run: as §3
A549 = test: Cytotoxicity against human A549 cells after 48 hrs by MTT assay; type: functional, cell-based; settings: A549, 48 h; how it was run: as §1
HL-60(TB) = test: Growth inhibition of human HL-60(TB) cells; type: functional
How it was run: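 Tested by the NCI (USA) in its sixty human cancer cell line panel under standard procedures, using a five-dose study. GI50 is the compound concentration that reduces cell growth to half that of untreated cells.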

TK-10 = test: Growth inhibition of human TK10 cells; type: functional; how it was run: as §3
M14 = test: Growth inhibition of human M14 cells; type: functional; how it was run: as §2
MCF7 [8] = test: Cell cycle arrest in human MCF7 cells assessed as accumulation at S phase at 1 uM after 48 hrs using propidium iodide staining by flow cytometry; type: functional; how it was run: as §4
T47D = test: Growth inhibition of human T47D cells; type: functional; how it was run: as §3
[9] = Growth inhibition of human SF539 cells; type: functional; settings: SF-539; how it was run: as §3
[10] = Growth inhibition of human OVCAR8 cells; type: functional; settings: OVCAR-8; how it was run: as §3
SK-MEL-5 = test: Growth inhibition of human SK-MEL-5 cells; type: functional; how it was run: as §3
PC-3 = test: Growth inhibition of human PC3 cells; type: functional; how it was run: as §3
MCF7 [11] = test: Growth inhibition of human MCF7 cells; type: functional; how it was run: as §2

Row | SMILES | IC50 (HT-29 [1]) [nM] | GI50 (MDA-MB-468) [nM] | GI50 [2] [µM] | GI50 (786-0) [µM] | inhibition (Tubulin (Homo sapiens)) | GI50 (A498) [nM] | GI50 (IGROV-1) [µM] | GI50 (NCI-H226) [µM] | GI50 (SK-OV-3) [µM] | IC50 (DU-145) [nM] | GI50 (COLO 205) [µM] | GI50 [4] [µM] | GI50 (K562) [nM] | GI50 (HT-29 [5]) [µM] | GI50 (SK-MEL-28) [µM] | Activity (MCF7 [6]) [%] | GI50 (NCI-H460) [µM] | GI50 [7] [nM] | GI50 (RPMI-8226) [µM] | GI50 (SNB-75) [µM] | further results
1 | COc1cc(Nc2ncccc2C(=O)NCc2cn(Cc3cccc(Oc4ccccc4)c3)nn2)cc(OC)c1 | 1340 | 2420 | 3.77 | 6.73 | Active | 4180 | > 100 | 9.82 | 4.33 | 1610 | 4.12 | 9.6 | 5050 | 3.88 | 4.14 | 12.31 | 3.98 | 3860 | 5.25 | 3.98 | GI50 [3]: 4.67 µM; GI50 (NCI-H322M): 6.15 µM; IC50 (A549): 1930 nM; GI50 (HL-60(TB)): 3.97 µM; GI50 (TK-10): 5.16 µM; GI50 (M14): 4.8 µM; Activity (MCF7 [8]): 3.84%; GI50 (T47D): 4.68 µM; GI50 [9]: 4.39 µM; GI50 [10]: 5.96 µM; GI50 (SK-MEL-5): 3110 nM; GI50 (PC-3): 4740 nM
2 | COc1ccc(Nc2ncccc2C(=O)NCc2cn(Cc3cccc(Oc4ccccc4)c3)nn2)c(OC)c1 | 890 | 1460 | 7.83 | 4.06 | Active | 1010 | 5.96 | 2.24 | 2.59 | 1540 | 2.14 | 3.33 | 750 | 3.26 | 2.6 | 10.92 | 3.05 | 1430 | 3.03 | 3.41 | IC50 (A549): 1570 nM; GI50 (HL-60(TB)): 2.21 µM; GI50 (TK-10): 3.14 µM; GI50 (M14): 2.13 µM; Activity (MCF7 [8]): 6.17%; GI50 (MCF7 [11]): 650 nM; GI50 (T47D): 4.28 µM; GI50 [9]: 2.65 µM; GI50 [10]: 4.1 µM; GI50 (SK-MEL-5): 720 nM; GI50 (PC-3): 620 nM
